Assay outcomes from PubChem.
Mot1-301 SUMO: yeast Mot1-301 growth rescue at high temperature, primary screen, SUMOylation pathway inhibitor project, S. cerevisiae, ATP luminescence, 38.5C; S. cerevisiae Mot1-301 growth rescue; percent above DMSO median, 100 means doubled; growth rescue, % at 18.8 µM; 1% of 320,000 active;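 active = every valid replicate shows activation above 250% relative to neutral control wells; inactive = the rest, any valid replicate at or below 250%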;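 also: OY570 slx delta 5 strain wells were the positive control but not used for scaling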
DNA FID counter: compounds displacing fluorescent DNA intercalator, primary screen, artefact control for HCV NS3 helicase inhibitor project, biochemical, FID fluorescence. AID 1845, 2009. inhibition, % at 7.9 µM. 0.17% of 290,000 active. DNA fluorescent intercalator displacement; in the data active = inhibition above about 37%;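 also: 0% = vehicle and 100% = reference compound; higher means more ethidium bromide displaced from hairpin DNA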
NALP1 yeast inh: NALP1 inflammasome inhibitors in reconstituted yeast, colorimetric, S. cerevisiae, triplicate retest; S. cerevisiae NALP1/ASC/caspase-1 growth, X-gal OD620, 72 h; inhibition, % at 10 µM; 0.61% of 280,000 active; in the data active = inhibition mostly above about 24%, no sharp cut-off; inactive = mostly below about 32%
VIM-2 inhibitor: VIM-2 metallo-beta-lactamase inhibitors, primary screen, biochemical, epi-absorbance readout, Pseudomonas aeruginosa enzyme | purified VIM-2, nitrocefin hydrolysis, epi-absorbance fluorescence | inhibition, % at 5.6 µM | 0.89% of 290,000 active | AID 1527, 2009;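 active = inhibition above the mean of all tested compounds plus 3 SD, cutoff set per screening run, cut at about 7.5% in these data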;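 also: red hydrolysis product quenches plate fluorescence so inhibitors raise well fluorescence; 0% = enzyme with DMSO and 100% = DMSO without enzyme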
SUMO HTRF inh: inhibitors of in vitro SUMOylation cascade, primary screen, biochemical, HTRF, uHTS; 0.36% of 290,000 active; HTRF SUMOylation assay, SAE1/SAE2 + UBC9; inhibition, % at 35 µM; SUMO-conjugating enzyme UBC9 (Homo sapiens), P63279; in the data active = inhibition above about 50%, passing the limit was not always enough
Target sequence (P63279 whole entry, looked up): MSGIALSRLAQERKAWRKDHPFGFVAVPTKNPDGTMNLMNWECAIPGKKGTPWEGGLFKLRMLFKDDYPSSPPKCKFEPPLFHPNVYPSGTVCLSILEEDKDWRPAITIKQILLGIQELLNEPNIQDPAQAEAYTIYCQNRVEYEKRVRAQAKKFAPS
IMP-1 inhibitor: IMP-1 metallo-beta-lactamase inhibitors, primary screen, biochemical, epi-absorbance readout, Pseudomonas aeruginosa enzyme; purified IMP-1, nitrocefin hydrolysis, epi-absorbance fluorescence; inhibition, % at 5.6 µM; 0.45% of 290,000 active; AID 1556, 2009;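 active = inhibition above the mean plus 3 SD of all compounds in the same screening run, cut at about 4.5% in these data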;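 also: 0% = IMP-1 with DMSO and 100% = DMSO wells lacking enzyme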
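System: purified recombinant IMP-1 beta-lactamase. Medium: Zinc- and detergent-supplemented HEPES buffer, pH 7.1. Compound: one 5.6 µM dose […]. Schedule: 15 min preincubation plus 25 min reaction at 25 °C. Technique: Epi-absorbance fluorescence, 480 nm excitation, 530 nm emission.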
* = called active by the depositor; nt = no result shown. A selection: hits, their analogues and other compounds. The true share with any hit is near 2.9%.

SMILES | Mot1-301 SUMO | DNA FID counter | NALP1 yeast inh | VIM-2 inhibitor | SUMO HTRF inh | IMP-1 inhibitor
CCOC(=O)CNC(=O)CSc1nc(C)cc(C)c1C#N | -0.8 | -3.5 | 37.1* | -1.7 | -4.0 | -2.3
O=C1C=C(NNC(=O)c2ccncc2)CC(c2ccccc2)C1 (stereo not drawn) | 15.1 | -10.1 | -20.7 | 0.9 | 21.5 | 5.9*
O=S(=O)(Cc1noc(-c2ccc(Cl)cc2)n1)Cc1ccco1 | -8.2 | -16.9 | 6.5 | -0.2 | 6.3 | 0.2
Cc1c(C)c2cc(Cl)c(O)c(CN3CCCC(C)C3)c2oc1=O (stereo not drawn) | 5.1 | -5.8 | 20.3 | -4.8 | 45.3 | -5.7
O=C(/C=C/c1cccc([N+](=O)[O-])c1)NCCSCc1ccccc1Cl | 5.0 | -7.8 | 19.3 | -6.0 | -12.1 | -2.5
CCN(c1ccccc1C)S(=O)(=O)c1cc2c3c(c1)CCC(=O)N3CCC2 | 0.3 | -43.8 | 25.4 | -1.6 | nt | -1.9
CCCCN(CC)S(=O)(=O)N1CCC(C(=O)NCCCN2CCOCC2)CC1 | -7.8 | 4.1 | -16.7 | -1.4 | 14.1 | 6.6*
COc1ccc(OC)c(-n2cnc3cc(C(=O)NCCCN4CCOCC4)ccc32)c1 | -14.1 | 3.7 | 23.0* | 3.9 | -12.5 | -1.9
CCn1c(=O)c2cc(C(=O)N3CCCC3)sc2c2ccccc21 | nt | -14.3 | 6.8 | -0.6 | -1.0 | -3.7
CC(C)CNC(=O)COC(=O)c1cc(S(=O)(=O)N2CCCCC2)ccc1N1CCOCC1 | 277.1* | -18.0 | 19.4 | 1.4 | 9.3 | -0.3
COC(=O)c1sc(NC(=O)CSc2n[nH]c(N)n2)c(C(=O)OC)c1C | -8.8 | -5.5 | 10.7 | 10.4* | 20.5 | -3.4
Cc1cc2c(cc1C)CSC(c1ccccc1O)SC2 | 272.6* | -4.8 | 20.1 | 0.4 | -9.0 | -2.2
COc1cccc(/C=N/NC(=S)Nc2cccc(S(=O)(=O)N(C)C)c2)c1 | -16.7 | -20.6 | nt | 4.3 | 26.4 | -1.9
O=C(c1ccc(F)cc1)N1CCOCC1 | 1.1 | -0.6 | 26.3* | -5.2 | 0.7 | -3.9
O=C(c1ccco1)N1CCN(C(=O)N2CCCCC2)CC1 | -1.6 | 1.7 | 10.1 | -0.8 | 14.5 | -3.8
C=CCn1c2ccccc2c2nnc(SCC(=O)O)nc21 | 14.2 | -8.7 | 17.0 | 2.4 | 10.4 | -0.6
O=C(c1ccco1)N1N=C(c2ccc3nccnc3c2)CC1c1ccccc1 (stereo not drawn) | 541.2* | -31.5 | 10.7 | -1.5 | 12.9 | -1.9
O=C(O)CN(c1ccccn1)S(=O)(=O)c1ccccc1 | -12.0 | 2.2 | 43.2* | -3.1 | -9.7 | -3.2
Cc1ccc(Nc2c3c(nc4ncnn24)CC(C)CC3)cc1 (stereo not drawn) | -10.1 | -22.4 | 23.1 | -1.4 | 25.2 | -2.2
O=C(Nc1ccc(Oc2ccc(Cl)cc2)c(Cl)c1)c1cc(I)cc(I)c1O | 4.7 | 16.9 | 28.7 | -1.7 | 59.1* | 0.3
CNC[C@H]1Oc2c(NS(=O)(=O)c3ccccc3)cccc2C(=O)N([C@H](C)CO)C[C@@H]1C | -3.1 | nt | nt | nt | nt | nt
N#Cc1cc2c(cc1NC(=O)CCn1cnnn1)OCO2 | -17.0 | -3.9 | 35.9* | -0.8 | nt | 0.6
Cc1cc(-c2csc(NC(=O)c3ccc(=O)[nH]c3)n2)c(C)n1Cc1ccco1 | -1.3 | -12.3 | 2.6 | 0.0 | 93.4* | 0.0
Cc1nn(C)c(Oc2ccc(Cl)cc2)c1C(=O)Nc1ccc(F)cc1F | 312.2* | -6.3 | 1.5 | -1.5 | -24.6 | -4.9
O=C(C1CCC(CNc2c(N3CCCCC3)c(=O)c2=O)CC1)N1CCN(c2ccccn2)CC1 (stereo not drawn) | -5.4 | -30.1 | 12.3 | 1.4 | 11.1 | -3.5
C[C@H](CO)N1C[C@H](C)[C@@H](CN(C)Cc2ccc(C(=O)O)cc2)Oc2c(cccc2N(C)C)C1=O | 1.3 | nt | nt | nt | nt | nt
CCC1=Nc2ccccc2-c2nnc(SC)nc2O1 | -3.4 | 0.6 | 3.2 | 10.3* | 16.3 | -2.4
O=C(O)Cc1ccc(C(=O)c2ccc(Cl)cc2Cl)s1 | 11.2 | -5.5 | -2.5 | -0.8 | 10.3 | -0.5
Fc1ccc(-c2csc(N3CCC(c4ccccc4)C3)n2)cc1 (stereo not drawn) | 934.0 | -0.7 | 31.6* | -1.2 | -8.8 | -4.1
